Bioassay records deposited in PubChem by The Scripps Research Institute Molecular Screening Center.
OX1R antag-1: blocks the human orexin 1 receptor. inhibition, % at 6.6 µM. O43613. 330,000 tested, 1.8% active. OX1R-expressing cells, FRET antagonist read-out. AID 485270; in the data active = inhibition mostly above about 38%, no sharp cut-off; inactive = mostly below about 40%
Target sequence (O43613 whole entry, looked up): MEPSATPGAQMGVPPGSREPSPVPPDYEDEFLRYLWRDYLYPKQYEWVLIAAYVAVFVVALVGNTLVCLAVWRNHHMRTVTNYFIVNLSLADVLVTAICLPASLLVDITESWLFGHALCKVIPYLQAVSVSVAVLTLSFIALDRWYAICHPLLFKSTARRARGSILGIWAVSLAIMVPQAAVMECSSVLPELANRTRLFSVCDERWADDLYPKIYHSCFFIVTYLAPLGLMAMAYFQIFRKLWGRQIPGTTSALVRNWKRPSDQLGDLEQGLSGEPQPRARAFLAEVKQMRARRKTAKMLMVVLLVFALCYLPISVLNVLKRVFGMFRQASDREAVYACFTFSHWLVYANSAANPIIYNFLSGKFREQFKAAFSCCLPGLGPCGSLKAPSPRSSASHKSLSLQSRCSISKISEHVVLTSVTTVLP
TAAR1 antagonist: human TAAR1 antagonism | Q96RJ0 | CHO RD-HGA16 TAAR1, Fluo-8 calcium fluorescence, antagonist | inhibition, % at 3 µM | 360,000 tested, 1.5% active | AID 624466;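 active = inhibition above a per-plate cutoff, the mean inhibition of test compounds on that plate plus 3 SD, cut at about 49% in these data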
Target sequence (Q96RJ0 whole entry, looked up): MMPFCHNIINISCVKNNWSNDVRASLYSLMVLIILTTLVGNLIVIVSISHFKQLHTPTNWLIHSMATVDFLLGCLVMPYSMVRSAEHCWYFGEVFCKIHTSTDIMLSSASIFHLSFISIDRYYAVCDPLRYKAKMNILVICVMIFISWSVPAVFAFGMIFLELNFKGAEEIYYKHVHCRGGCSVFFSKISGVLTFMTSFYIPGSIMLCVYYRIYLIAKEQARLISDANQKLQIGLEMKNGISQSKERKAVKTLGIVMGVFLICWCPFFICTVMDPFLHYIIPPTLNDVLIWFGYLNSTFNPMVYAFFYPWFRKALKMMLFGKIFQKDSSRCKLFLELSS
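Test system – hTAAR1-expressing CHO RD-HGA16 cells, Gα16-coupled · Also added – β-PEA at EC80 concentration, post-compound challenge · Compound – 3 µM, single point · Incubation – dye loading 75 min at 37 °C, then 30 min room temperature · Measured by – Fluo-8 intracellular calcium dye fluorescence, real-time kinetic reads · Benchmarks – vehicle and agonist controls · Replicates – singlicate, one well per test compound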
GPR7 antag: human neuropeptides B/W receptor 1 antagonism | GPR7-expressing cells, fluorescence antagonist assay | P48145 | 290,000 tested, 1.1% active | inhibition, % at 4.4 µM; in the data active = inhibition above about 16%, passing the limit was not always enough;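 note: cells stimulated with the agonist NPW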
OX1R antag-2: blocks the human orexin 1 receptor; inhibition, % at 5 µM; AID 434989; 330,000 tested, 0.43% active; O43613; CHO/OX1R cells, Fluo-8 calcium fluorescence, orexin A;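 active = inhibition above its plate's threshold, mean inhibition of all tested compounds on the plate plus 3 SD, cut at about 37% in these data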
TAAR1 ag: human TAAR1 agonism; Q96RJ0; CHO RD-HGA16 TAAR1, Fluo-8 calcium fluorescence; vehicle wells 0%, saturating PEA agonist 100%; activation, % at 3 µM; 360,000 tested, 0.99% active;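 active = activation above the mean activation of all test compounds in the run plus 3 SD, cut at about 38% in these data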
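Assay system: CHO-derived RD-HGA16 cells with stable Gα16 and human TAAR1; timing: 17-24 h seeding, 75 min 37 °C dye, 30 min RT; read-out: % activation from peak over basal fluorescence ratio, DMSO-to-PEA scaled; measured by: kinetic Fluo-8 calcium fluorescence; benchmarks: low control DMSO, high control PEA (EC100); doses: 3 µM single concentration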
CHO parental Ca: counter-screen: ATP calcium response change in parental CHO cells. 330,000 tested, 0.63% active. parental CHO-K1, ATP-induced calcium, Fluo-8 fluorescence. inhibition, % at 5.6 µM;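 active = inhibition above that plate's mean sample inhibition plus 3 SD, cut at about 26% in these data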
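Test system: untransfected parental CHO cell line. Compound: one dose, 5.6 µM nominal. Detection: intracellular calcium via Fluo-8 no-wash fluorescent dye. Measure: % inhibition. Benchmarks: ATP-challenged DMSO wells low, unchallenged DMSO wells high.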
Large screens that a line does not name were inactive. Hits are enriched below; roughly 4.5% of the tested compounds scored in any of these assays.

CCCCS(=O)(=O)N1CCCc2nc(-c3ccc(F)cc3)ccc21	none (no result: OX1R antag-1, GPR7 antag, OX1R antag-2, CHO parental Ca)
CCN(Cc1ccccc1)C(=O)c1cc(-c2ccc(OC)c(OC)c2)nc2ccccc12	TAAR1 antagonist 67
CC(C)(C)S(=O)N1Cc2cc(C(=O)NCC(F)(F)F)nc(-c3cccc(-c4cccc(F)c4)c3)c2[C@H]1CCO (stereo partly specified)	TAAR1 antagonist 62 (no result: OX1R antag-1, GPR7 antag, OX1R antag-2, CHO parental Ca)
COc1ccc(-c2csc(NC(=O)c3ccc(S(C)(=O)=O)cc3)n2)cc1	TAAR1 antagonist 53
CCC1CCCCN1C(=O)COC(=O)c1cc(=O)[nH]c2ccccc12 (stereo unspecified)	OX1R antag-1 25 (no result: GPR7 antag)
CCNC(=S)NNC(=O)c1cc(-c2ccc(OCC)cc2)nc2ccccc12	none
Nc1nc(Cl)cc(N2CCC(c3cc(-c4ccc(Cl)cc4Cl)n[nH]3)CC2)n1	CHO parental Ca 32
CC1CCC(NC(=O)c2cc(S(=O)(=O)N3CCCCC3)ccc2N2CCOCC2)CC1 (stereo unspecified)	none (no result: GPR7 antag)
COC(=O)c1ccc(Cn2c(C)c(C(=O)Nc3cccc(Oc4ccccc4)c3)sc2=O)o1	TAAR1 antagonist 49 (no result: OX1R antag-1, GPR7 antag, OX1R antag-2, CHO parental Ca)
COc1ccc(C(=O)NC(=S)NNC(=O)c2cnccn2)cc1	none
CCCN1CCCCC(NC(C)=O)C1=O (stereo unspecified)	none (no result: OX1R antag-1, GPR7 antag, OX1R antag-2, CHO parental Ca)
O=C(Cc1ccc(NC(=O)C2CCN(C(=O)C3CCCC3)CC2)cc1)Nc1cccc(C(=O)N2CCCCC2)c1	none (no result: OX1R antag-1, GPR7 antag, OX1R antag-2, CHO parental Ca)
O=C1N=c2ccc(Br)cc2=C1c1sc(=O)[nH]c1O	OX1R antag-1 42 (no result: TAAR1 antagonist, TAAR1 ag)
O=C(CN1C(=O)NC(CCc2ccccc2)C1=O)Nc1ccc(F)c(F)c1F (stereo unspecified)	TAAR1 ag 44 (no result: GPR7 antag)
CCc1nc2ccc(C(=O)N3CCN(C(=O)c4ccco4)CC3)cn2c1N(C)Cc1nccn1C	none (no result: OX1R antag-1, GPR7 antag, OX1R antag-2, CHO parental Ca)
CCn1c(/C=C/c2ccccc2)nc2ccccc21	OX1R antag-1 48
CCOC(=O)N1CCN(CCC(=O)c2ccc(Cl)cc2)CC1	TAAR1 ag 37.5
On1c(-c2ccccc2)nc2ccccc21	none
O=C(NCCO)c1ccc(-c2cnc3cccnn23)cc1	none (no result: OX1R antag-1, GPR7 antag, OX1R antag-2, CHO parental Ca)
Cc1ccc(S(=O)(=O)N2Cc3ccccc3CC2C(=O)NC(C)(C)C)cc1 (stereo unspecified)	OX1R antag-1 27.2
O=C(NCCNC(=O)c1ccc(-c2cccc(Cl)c2)o1)c1cnccn1	none (no result: OX1R antag-1, GPR7 antag, OX1R antag-2, CHO parental Ca)
CNCC[C@H](Oc1cccc2ccccc12)c1cccs1	GPR7 antag 37.6
CCC(C(=O)OC(C)C)c1ccc2ccccc2c1 (stereo unspecified)	none (no result: GPR7 antag)
O=C(O)c1ccc([N+](=O)[O-])cc1	none (no result: OX1R antag-1, GPR7 antag, OX1R antag-2, CHO parental Ca)
CCc1ccc2oc(-c3cccc(NC(=O)c4cccnc4)c3)nc2c1	TAAR1 antagonist 49
COc1ccc(-c2nc3scc(-c4ccccc4)n3n2)cc1	OX1R antag-1 67
CCn1c(C)nc2cc(-c3nnc(-c4c(-c5ccccc5)noc4C)o3)ccc21	OX1R antag-1 45, CHO parental Ca 37
COc1ccc(C(=O)NC(=S)Nc2ccc3[nH]c(=O)[nH]c3c2)cc1	none
CC1CCCN(C(=O)COC(=O)c2cc([N+](=O)[O-])ccc2N2CCOCC2)C1 (stereo unspecified)	none (no result: GPR7 antag)
COc1ccc(C(=O)O/N=C(\N)c2ccccc2)c(OC)c1	none
CCOC(=O)C(C(=O)OCC)C(=O)c1cccc2ccc3ccccc3c12	none (no result: OX1R antag-1, GPR7 antag, OX1R antag-2, CHO parental Ca)
N#Cc1c2n(c(=S)n(-c3ccc(OC(F)F)cc3)c1=O)CCCCC2	GPR7 antag 17
CC1CCN(c2ccccc2NC(=S)NC(=O)C(C)(C)C)CC1	none
CCOC(=O)c1oc2ccccc2c1COC(=O)CNC(=O)c1ccccc1OC	OX1R antag-1 68 (no result: GPR7 antag)
O=C(Nc1ccccc1C(=O)N1CCOCC1)c1ccc([N+](=O)[O-])cc1	OX1R antag-1 47.3
Cc1ccc(NC(=O)c2ccccc2NS(=O)(=O)c2ccc(Cl)s2)cc1S(=O)(=O)N1CCOCC1	OX1R antag-1 63
CCOC(=O)Cc1csc2nc(-c3ccccc3)nn12	none
CCCCC(c1nc2ccccc2[nH]1)N(C(=O)c1ccccc1)c1ccccc1[N+](=O)[O-] (stereo unspecified)	none (no result: OX1R antag-1, GPR7 antag, OX1R antag-2, CHO parental Ca)
CCOC(=O)Cc1csc(-n2sc3ccccc3c2=O)n1	CHO parental Ca 32
Cc1nn(-c2ccccc2)c2nc(C(F)(F)F)[nH]c(=O)c12	none
O=C(CN1CCCCCC1)Nc1cc([N+](=O)[O-])ccc1Cl	OX1R antag-1 62
Cc1nc2cc(-c3ccc(Cl)cc3)nn2c(C)c1CCC(=O)NC(C)c1ccc2c(c1)OCCO2 (stereo unspecified)	OX1R antag-1 49
O=C(C(=O)N1CCN(C(=O)c2ccccc2C(F)(F)F)CC1)c1cccc(C(F)(F)F)c1	none (no result: OX1R antag-1, GPR7 antag, OX1R antag-2, CHO parental Ca)
O=C(c1cc(-c2ccccc2)nc2ccccc12)N1CCN(c2ccccc2O)CC1	TAAR1 antagonist 55
COc1ccc(C(=O)Nc2cc(C(=O)c3ccccc3)c(C)oc2=O)cc1	none
Cn1cc(C=O)c2cc(F)ccc21	none
C[C@@H]1CN([C@@H](C)CO)C(=O)c2cc(NC(=O)C3CC3)ccc2O[C@@H]1CN(C)C(=O)NC1CCCCC1	none (no result: GPR7 antag)
CSc1cccc(NC(=O)/C=C/c2ccc(Cl)cc2)c1	OX1R antag-1 92
CCC(=O)N(CC)C1=C(O)c2ccccc2C(=O)C1=O	OX1R antag-1 58
CCC(=O)C1CCCN(C(=O)CCc2nnc(-c3ccc(C(C)=O)s3)o2)C1 (stereo unspecified)	OX1R antag-1 38
Oc1[nH]c2ccccc2c1N=Nc1ccc(F)cc1	none
O=C(C(=O)N1CCN(S(=O)(=O)c2ccccc2)CC1)c1cccc(C(F)(F)F)c1	none (no result: OX1R antag-1, GPR7 antag, OX1R antag-2, CHO parental Ca)
Cc1ccc(N(C(=O)c2snc(C(N)=O)c2N)C(C(=O)NC2CCCC2)c2ccncc2)cc1 (stereo unspecified)	none
Cc1[nH]n(-c2ccc(Br)cc2)c(=O)c1/C=N/NC(=O)c1ccccc1	none (no result: OX1R antag-1, OX1R antag-2, CHO parental Ca)
COc1ccccc1N1CCN(C(=O)c2cc3ccccc3[nH]2)CC1	TAAR1 antagonist 53.3
